Shown are actives, neighbours in structure and some others; about 5.3% of the full set was active somewhere.
Beta cell apopt: inhibitors of cytokine-induced beta cell apoptosis, primary screen, luminescence; INS-1E cytokine-induced death, ATP luminescence, 48 h; percent of positive-control rescue, neutral wells zero; protection from apoptosis, % (concentration not given with the values); 300,000 compounds, 0.8% hits;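 active = Every replicate reaches about 75%, or at least half do and their mean reaches it too, limit read from the data; inconclusive = At least half of replicates reach the limit but their mean does not; inactive = Under half of replicates reach the limit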;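 note: higher means more ATP so stronger rescue from cytokine killing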
CSC inhib: cancer stem cell viability inhibitors, primary screen, luminescence; cancer stem cell-like cells viability; inhibition, % at 7.5 µM; 300,000 compounds, 1.1% hits; AID 2717, 2010; in the data active = inhibition above about 75%; inconclusive = no clear call, values can overlap the other calls; tested in HMLE shEcad cells
T cruzi inh: inhibitors of intracellular T. cruzi growth, primary screen, luminescence, NIH3T3 host cells; T. cruzi beta-gal in NIH3T3, 90 h; inhibition, % (concentration not given with the values); 300,000 compounds, 1.4% hits;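 active = mean inhibition across valid replicates above about 55%, limit read from the data; inconclusive = mean below that limit but half or more replicates reach it; inactive = mean below it, under half of replicates reach it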;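 note: signal also drops with host cell toxicity which is not excluded here; higher percent means less beta-gal luminescence so fewer parasites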
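Read-out: Parasite load inhibition, % | Test system: Mouse NIH/3T3 fibroblasts infected with β-gal-expressing T. cruzi Tulahuen C4 | Amount: 5,000 cells/well | Medium: DMEM, 2% fetal bovine serum | Signal: GalScreen β-gal luminescence, detergent lysis, 60 min | Timing: 3 h attach, ≥90 h co-culture | Also added: Tulahuen C4 trypomastigotes, 5000/well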
NLRP3 yeast inh: NALP3 inflammasome inhibitors in reconstituted yeast, primary screen, luminescence, uHTS | 330,000 compounds, 0.39% hits | Yeast reconstituted NLRP3/ASC/caspase-1, beta-gal luminescence, 24 h | AID 2825, 2010 | inhibition, % at 10 µM;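 active = inhibition of 50% or more; inactive = inhibition below 50%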
Calb FLC: C. albicans growth inhibition with fluconazole, primary screen, CaCi-2 strain, Alamar Blue fluorescence | 300,000 compounds, 0.57% hits | growth inhibition, % (concentration not given with the values) | AID 1979, 2009 | C. albicans CaCi-2 (fluconazole-resistant clinical isolate) + fluconazole, 48 h;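 active = growth inhibition above about 58% in most replicates, limit read from the data, passing the limit was not always enough; inconclusive = exactly half the replicates above a set limit; inactive = most replicates below a set limit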;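 note: all wells also contain fluconazole at 8 µg/ml as a sub-toxic cotreatment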
Mdm2-MdmX inh: inhibitors of human Mdm2-MdmX association, primary screen, cell-based, luminescence, split luciferase, SaOS-2, uHTS | Protein Mdm4 (Homo sapiens) + E3 ubiquitin-protein ligase Mdm2 (Homo sapiens), … | SaOS-2 split-luciferase Mdm2/MdmX complementation | inhibition, % at 8 µM | 330,000 compounds, 3% hits;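 active = inhibition of at least 50% at 8 µM in the primary screen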
Target sequence (O15151 whole entry, looked up): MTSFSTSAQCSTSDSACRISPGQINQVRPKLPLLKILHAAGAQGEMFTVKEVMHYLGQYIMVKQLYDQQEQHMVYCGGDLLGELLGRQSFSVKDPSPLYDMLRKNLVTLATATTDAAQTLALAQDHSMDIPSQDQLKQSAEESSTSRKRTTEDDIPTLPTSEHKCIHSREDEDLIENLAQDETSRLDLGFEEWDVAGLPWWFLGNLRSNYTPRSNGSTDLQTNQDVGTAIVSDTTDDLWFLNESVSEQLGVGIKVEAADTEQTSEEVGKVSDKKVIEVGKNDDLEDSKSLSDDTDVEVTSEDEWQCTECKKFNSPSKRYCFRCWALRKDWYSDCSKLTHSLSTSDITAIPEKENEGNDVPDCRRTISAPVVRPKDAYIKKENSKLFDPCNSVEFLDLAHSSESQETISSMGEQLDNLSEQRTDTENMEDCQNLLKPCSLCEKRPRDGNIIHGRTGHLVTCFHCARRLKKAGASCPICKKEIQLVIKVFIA
Target sequence (Q00987 whole entry, looked up): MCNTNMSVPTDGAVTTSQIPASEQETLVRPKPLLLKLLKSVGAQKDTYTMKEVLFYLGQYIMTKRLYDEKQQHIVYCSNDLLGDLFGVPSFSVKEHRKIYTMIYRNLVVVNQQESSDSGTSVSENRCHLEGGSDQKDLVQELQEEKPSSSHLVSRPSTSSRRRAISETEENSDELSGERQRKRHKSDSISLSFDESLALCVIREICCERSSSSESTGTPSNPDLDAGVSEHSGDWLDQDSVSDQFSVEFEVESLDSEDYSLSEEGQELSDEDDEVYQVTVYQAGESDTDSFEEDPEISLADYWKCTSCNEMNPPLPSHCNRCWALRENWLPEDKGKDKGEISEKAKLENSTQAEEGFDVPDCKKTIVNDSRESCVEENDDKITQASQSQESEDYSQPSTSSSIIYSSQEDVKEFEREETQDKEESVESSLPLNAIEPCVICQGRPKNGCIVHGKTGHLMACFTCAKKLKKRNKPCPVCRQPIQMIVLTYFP
Mdm2-MdmX conf: Mdm2-MdmX complex disruptors, retested hits, confirmation, luminescence, single concentration; shares compounds with Mdm2-MdmX inh; 10,000 compounds, 55% hits; AID 489028, 2010; Mdm2-MdmX binding, luminescent assay; inhibition, % at 8 µM; in the data active = inhibition above about 40%
Full FLuc ctr: full-length luciferase signal inhibition, confirmation, counter-screen for Mdm2/MdmX interaction inhibitor project, cell-based, single concentration, SaOS-2. shares compounds with Mdm2-MdmX inh. SaOS-2 full-length luciferase counterscreen, luminescence. inhibition, % at 8 µM. 6,200 compounds, 77% hits. AID 504607, 2011;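 active = mean inhibition at 8 µM reaching about 37%, which flags the compound as non-specific, limit read from the data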;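 note: p53-null SaOS-2 cells with luciferase driven by a doxycycline-inducible promoter; compound on cells about two nights before reading with doxycycline added after day one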
Hits are given with their value; i = inactive; ? = inconclusive; nt = no result given.

SMILES	Beta cell apopt	CSC inhib	T cruzi inh	NLRP3 yeast inh	Calb FLC	Mdm2-MdmX inh	Mdm2-MdmX conf	Full FLuc ctr
NNC(=O)c1cccnc1Oc1ccccc1	i	i	i	i	i	i	nt	nt
N#Cc1ccc(-c2cccnc2)nc1SCC(=O)Nc1sc2c(c1C#N)CCC2	i	i	i	i	i	i	nt	nt
CCN(CC)c1ccc(NC(=O)c2ccc3c(c2)c(C)c(C)n3C)cc1	i	i	69	i	i	61	48	71
Cc1cccc(Nc2nnc(SCC(=O)NC(=O)Nc3ccc4c(c3)OCCO4)s2)c1	i	i	i	i	i	91.0	i	nt
C[C@@H]1CN([C@@H](C)CO)C(=O)Cc2cc(NC(=O)Nc3ccc(C(F)(F)F)cc3)ccc2O[C@@H]1CN(C)S(=O)(=O)c1ccc(Cl)cc1	i	131.9	nt	i	nt	94.0	52.8	37.6
Cc1ccc(NC(=O)COC(=O)C2CSC3(C)CCC(=O)N23)c(C)c1 (centres undefined)	i	i	nt	i	nt	i	nt	nt
Cc1ccc(NC(=O)NNC(=O)Cn2nc(-c3ccccc3)c(-c3ccccc3)c(C#N)c2=O)cc1	i	i	i	i	i	53	57	92
Cc1ccccc1S(=O)(=O)Cc1ccc(C(=O)N2CCN(c3cccc(C)c3C)CC2)o1	i	i	i	i	i	57	68	50
CCN1C(=O)[C@H]2[C@@H](c3ccc(-c4cccc(Cl)c4)c(OC)c3)N3CCCC[C@@]3(C(=O)OC)[C@H]2C1=O	i	nt	nt	i	nt	59.4	i	nt
Cc1ccc(S(=O)(=O)NC(=O)N2CCN(Cc3c(F)cccc3Cl)CC2)cc1	i	i	i	i	i	i	nt	nt
O=C(NNC(=O)c1cc(-c2ccccc2)nc2ccccc12)c1csc(N2CCOCC2)n1	i	i	i	i	i	i	nt	nt
Cc1ccc(NC(=O)c2cnccn2)nc1	i	i	i	i	i	53	i	nt
O=C1c2c(O)ccc(O)c2C(=O)c2c(NCCNCCO)ccc(NCCNCCO)c21	i	97	nt	i	nt	100	98	i
COc1ccccc1N1CCN(C(=O)C2CC2)CC1	nt	i	i	i	i	i	nt	nt
COc1ccc(C(=O)N2CCc3cc4c(cc3C2C)OCCCO4)cc1 (centres undefined)	nt	i	i	i	i	i	nt	nt
COCC(C)n1c(C)cc(C(=O)COC(=O)c2cc(=O)[nH]c3ccccc23)c1C (centres undefined)	i	i	nt	i	nt	58	68	97
COc1ccc(NC(=O)Nc2cc3oc4ccccc4c3cc2OC)cc1	i	i	i	i	i	i	nt	nt
CCCCn1c(=N)n(CC(=O)c2ccc(OC)cc2)c2ccccc21	i	i	i	i	i	79.1	44.0	47.7
O=C(Nc1nc2ccc(F)cc2s1)C1CCN(S(=O)(=O)c2cc([N+](=O)[O-])ccc2Cl)CC1	111	i	i	i	i	88	78	i
N/C(=N\OC(=O)CCc1ccccc1)c1ccccc1Cl	i	i	i	i	i	i	nt	nt
COc1cc(/C=C(/C#N)c2nc3ccccc3[nH]2)ccc1OCC(=O)Nc1ccccc1C(C)C	i	100	i	i	i	100	79	52
CC(=O)NC(c1ccco1)c1cc(Cl)c2ccccc2c1O (centres undefined)	i	i	nt	i	nt	i	nt	nt
CCc1nn(CC(=O)NCCC2=CCCCC2)c(=O)c2cc3cc(F)ccc3n12	i	i	i	i	i	50	i	nt
CCN(CC)C(=O)CSc1nnc2sc3ccccc3n12	i	i	i	i	i	i	nt	nt
COc1ccc(-c2cc(C(=O)Nc3ccc(F)cc3F)no2)cc1	i	i	i	i	i	i	nt	nt
SMILES	Beta cell apopt	CSC inhib	T cruzi inh	NLRP3 yeast inh	Calb FLC	Mdm2-MdmX inh	Mdm2-MdmX conf	Full FLuc ctr
COc1ccc(-c2nnn(Cc3ccccc3)n2)cc1OC	i	i	i	i	i	i	nt	nt
CC1CC(=O)N(CC(=O)NC2CCCCC2)c2ccccc2S1 (centres undefined)	i	i	i	i	i	i	nt	nt
O=C(Nc1nccs1)c1cccc(N2C(=O)c3cccc4c([N+](=O)[O-])ccc(c34)C2=O)c1	i	i	i	i	i	86.7	i	nt
CC(C)(C)c1ccc(-c2cc(-c3ccccc3O)[nH]n2)cc1	i	i	i	i	i	58	65	139
CC(=O)Nc1ccc(NC(=O)CCc2nc3sc4c(c3c(=O)[nH]2)CCCC4)cc1	i	nt	i	i	i	i	nt	nt
O=C(COC(=O)COc1ccccc1)Nc1ncc([N+](=O)[O-])s1	i	nt	nt	i	nt	i	nt	nt
CN1CCN(c2nc3ccccc3nc2C(C#N)C(=O)OC2CCCCC2)CC1 (centres undefined)	i	i	i	i	i	51	i	84
CCCCNc1c(-c2ccc(OC)c(SC(C)CC)c2)nc2ccc(C)cn12 (centres undefined)	119.7	100.4	nt	i	nt	88.6	i	nt
CC(=O)c1cccc(CN2CCC(C(=O)Nc3ccc(-c4cccc(C)c4)cc3)CC2)c1	nt	i	i	i	i	52	i	nt
CCOC(=O)c1oc2ccc(S(=O)(=O)n3nc(-c4ccc(Cl)cc4)cc3N)cc2c1C	i	i	i	i	i	62	54	57
Cc1cc(Cl)ccc1NC(=O)CCC(=O)N/N=C/c1cccnc1	i	i	i	i	?	i	nt	nt
CC1=Nc2cc(C(=O)NCCCOC(C)C)ccc2Sc2ccc(C)cc21	i	i	i	i	i	63.0	52.1	81.3
COc1ccccc1C(CC(=O)c1ccccc1)CC(=O)c1ccccc1	i	i	i	i	i	i	nt	nt
Cc1nn2c(NCc3ccccn3)cc(C(C)(C)C)nc2c1-c1ccccc1	i	i	57	i	i	62	i	nt
O=C1/C(=C\c2cccc(O)c2O)SC(=S)N1Cc1ccccc1	i	85.9	i	i	i	72.0	57.2	i
COc1ccc(/C=N/n2cnc3c([nH]c4ccc(Br)cc43)c2=O)cc1CN1CCOCC1	i	i	i	i	i	57.3	i	nt
CCC(=NCCc1c(C)[nH]c2ccc(OC(F)(F)F)cc12)C1=C(O)CC(c2ccccc2)CC1=O (centres undefined)	i	i	i	i	i	66	64	73
Cc1nnc(NCc2n[nH]c(=O)c3ccccc23)c2ccccc12	i	i	i	i	i	75.5	i	nt
O=C(NCCc1ccccn1)c1ccc(S(=O)(=O)N2CCCCCC2)cc1	i	i	i	i	i	i	nt	nt

High-throughput results deposited in PubChem by several laboratories.
